Our source for the ED50 values is ChEMBL document CHEMBL1121900, “Analgesic narcotic antagonists. 9. 6-Methylene-8 beta-alkyl-N-(cycloalkylmethyl)-3-hydroxy- or -methoxymorphinans” (1981).

For experiment [1], the system named is Mus musculus. As to the kind of experiment: Inhibition of acetic acid induced mouse writhing assay following s.c. administration. Format: functional. The note with it: sc. (In general: Writhing tests count abdominal constrictions after an irritant is injected.)
In experiment [2] the target is T1, Opioid receptor (Rattus norvegicus) (UniProt P33533+P34975+P33535). As to the kind of experiment: Inhibition of morphine analgesia in modified rat tail flick test. The format is functional. In short, it runs like this:
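Narcotic antagonist activity measured by modified rat tail-flick against an ED80 dose of morphine. Free bases dissolved by dropwise 1 N HCl, then diluted. At least five rats per dose and at least three doses per drug; AD50 determined.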

Experiment [3] deals with T1, Opioid receptor (Rattus norvegicus). As to the kind of experiment: Inhibition of morphine analgesia in modified rat tail flick test; Inactive at 25 uMol/kg. The format is functional. The note with it: 25 uM. (In general: Thermal pain tests record how soon the animal reacts.)
For experiment [4], the system named is Mus musculus. Nature of the experiment: Inhibition of acetic acid induced mouse writhing assay following s.c. administration; Inactive at 30 uMol/kg. The format is functional, organism-based. Conditions: 30 uM.
In experiment [5] the test system is Mus musculus. Nature of the experiment: Inhibition of acetic acid induced mouse writhing assay following s.c. administration; Inactive at 50 uMol/kg. Format: functional, organism-based. Conditions: 50 uM.
Experiment [6] deals with Mus musculus. As to the kind of experiment: Inhibition of acetic acid induced mouse writhing assay following s.c. administration; Inactive. The format is functional, organism-based.

Active and inactive are the calls of the source. No cut-off for these calls is given here. Some results are limits rather than exact numbers.

T1 sequence (P33533 whole entry, looked up): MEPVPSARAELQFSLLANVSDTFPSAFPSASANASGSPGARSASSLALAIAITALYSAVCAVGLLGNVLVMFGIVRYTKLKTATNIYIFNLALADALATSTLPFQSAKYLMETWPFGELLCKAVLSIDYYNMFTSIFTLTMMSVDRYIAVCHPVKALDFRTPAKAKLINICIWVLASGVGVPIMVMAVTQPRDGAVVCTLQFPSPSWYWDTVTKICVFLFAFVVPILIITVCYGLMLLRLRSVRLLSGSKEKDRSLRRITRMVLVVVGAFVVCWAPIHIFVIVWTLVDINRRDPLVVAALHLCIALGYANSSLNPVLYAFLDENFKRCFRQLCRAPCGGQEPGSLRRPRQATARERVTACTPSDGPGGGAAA
T1 sequence (P33535 whole entry, looked up): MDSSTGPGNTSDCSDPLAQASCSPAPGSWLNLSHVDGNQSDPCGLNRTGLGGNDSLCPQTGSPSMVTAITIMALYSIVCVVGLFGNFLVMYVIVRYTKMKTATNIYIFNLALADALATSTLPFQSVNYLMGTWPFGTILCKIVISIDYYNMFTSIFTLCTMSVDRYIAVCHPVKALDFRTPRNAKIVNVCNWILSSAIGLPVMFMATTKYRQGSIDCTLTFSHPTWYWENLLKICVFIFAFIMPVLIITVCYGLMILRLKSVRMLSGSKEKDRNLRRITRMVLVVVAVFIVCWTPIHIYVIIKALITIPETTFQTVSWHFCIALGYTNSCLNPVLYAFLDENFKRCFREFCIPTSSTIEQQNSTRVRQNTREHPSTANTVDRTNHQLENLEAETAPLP
T1 sequence (P34975 whole entry, looked up): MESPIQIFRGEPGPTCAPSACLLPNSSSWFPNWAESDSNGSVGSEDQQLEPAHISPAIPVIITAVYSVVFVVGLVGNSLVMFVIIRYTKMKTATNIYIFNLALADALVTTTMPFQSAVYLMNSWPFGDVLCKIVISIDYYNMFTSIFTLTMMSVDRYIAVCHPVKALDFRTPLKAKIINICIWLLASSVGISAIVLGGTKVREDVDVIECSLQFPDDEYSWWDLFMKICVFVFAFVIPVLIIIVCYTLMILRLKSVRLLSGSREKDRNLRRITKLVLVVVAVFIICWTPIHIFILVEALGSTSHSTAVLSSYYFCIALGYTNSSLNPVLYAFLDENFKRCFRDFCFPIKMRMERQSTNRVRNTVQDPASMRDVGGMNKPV

`O=C1CC[C@@]2(O)[C@H]3Cc4ccc(O)c5c4[C@@]2(CCN3CC2CC2)[C@H]1O5` [NALTREXONE]: in experiment [1], the ED50 – broadly, the dose that gives a 50% effect, or the effect in half of the subjects – is greater than 28 µmol/kg.
As to `CC(C)=CCN1CC[C@]2(C)c3cc(O)ccc3C[C@H]1[C@H]2C` [(+)-PENTAZOCINE], the ED50 worked out at 36.4 µmol/kg in experiment [2] and 12.9 µmol/kg in experiment [1].
As to `COc1ccc2c(c1)[C@]13CCN(CC4CC4)[C@H](C2)[C@@H]1[C@@H](C)CC(=O)C3`, in experiment [2], the 50% effect level (ED50) was put at a dose of 4.3 µmol/kg.
On to `C=C1CCC2C3Cc4ccc(O)cc4C2(CCN3CC2CCC2)C1` (stereo unspecified), for which the 50% effective dose (ED50) in experiment [2] was greater than 24 µmol/kg; in experiment [1] it was 0.22 µmol/kg.
Consider `O=C1CCC2C3Cc4ccc(O)cc4C2(CCN3CC2CCC2)C1` (stereo unspecified), for which the ED50 result in experiment [3] was “inactive”.
As for `C=C1C[C@H](C)C2C3Cc4ccc(OC)cc4C2(CCN3CC2CC2)C1` (stereo partly specified), the ED50 in experiment [2] was 11.3 µmol/kg; in experiment [1], 9.5 µmol/kg.
The corresponding values for `C=C1C[C@H](C)C2C3Cc4ccc(O)cc4C2(CCN3CC2CC2)C1` (stereo partly specified) are 0.89 µmol/kg and 5.3 µmol/kg.
The corresponding values for `C=C1C[C@H](C)C2C3Cc4ccc(OC)cc4C2(CCN3CC2CCC2)C1` (stereo partly specified) are 14.1 µmol/kg and 16.5 µmol/kg.
Consider `C=C1C[C@H](CC)C2C3Cc4ccc(O)cc4C2(CCN3CC2CC2)C1` (stereo partly specified), for which the ED50 result in experiment [4] is “inactive”. Moreover, in experiment [2], the ED50 came to 2.8 µmol/kg.
The compound `Oc1ccc2c(c1)[C@@]13CCCC[C@@]1(O)[C@@H](C2)N(CC1CCC1)CC3` showed an ED50 in experiment [2] of 2 µmol/kg.
Consider `O=C1CCC2C3Cc4ccc(O)cc4C2(CCN3CC2CC2)C1` (stereo unspecified), for which the values for the ED50 in experiment [2] and in experiment [1] were 7.4 µmol/kg and 3.3 µmol/kg, respectively.
Turning to `C=CCN1CC[C@]23c4c5ccc(O)c4O[C@H]2[C@@H](O)C=C[C@H]3[C@H]1C5` [NALORPHINE], the ED50 in experiment [2] was 2.5 µmol/kg; in experiment [1] it was 3.5 µmol/kg.
As for `C[C@H]1CC(=O)CC23CCN(CC4CCC4)C(Cc4ccc(O)cc42)C13` (stereo partly specified), the figures for the ED50 in experiment [2] and in experiment [1] were 2.8 µmol/kg and 0.29 µmol/kg, respectively.
The corresponding values for `C=C1CCC2C3Cc4ccc(O)cc4C2(CCN3CC2CC2)C1` (stereo unspecified) are 0.37 µmol/kg and 1.2 µmol/kg.
For `CC[C@H]1CC(=O)CC23CCN(CC4CCC4)C(Cc4ccc(O)cc42)C13` (stereo partly specified) the same measures were 0.82 µmol/kg and 0.54 µmol/kg.
Compound `CC[C@H]1CC(=O)CC23CCN(CC4CC4)C(Cc4ccc(O)cc42)C13` (stereo partly specified) showed an ED50 in experiment [2] of 4.7 µmol/kg. Also, the ED50 entry in experiment [5] is “inactive”.
With `C[C@H]1[C@H]2Cc3ccc(O)cc3[C@]1(C)CCN2CC1CC1`, in experiment [2], the ED50 is 0.81 µmol/kg.
In the case of `C=C1C[C@H](CC)C2C3Cc4ccc(O)cc4C2(CCN3CC2CCC2)C1` (stereo partly specified), the figures for the ED50 in experiment [2] and in experiment [1] were 21.2 µmol/kg and greater than 28 µmol/kg, respectively.
Regarding `C=C1CCC2C3Cc4ccc(OC)cc4C2(CCN3CC2CCC2)C1` (stereo unspecified), the figures for the 50% effective dose (ED50) in experiment [2] and in experiment [1] were greater than 20 µmol/kg and 3.2 µmol/kg, respectively.
With `COc1ccc2c(c1)C13CCN(CC4CCC4)C(C2)C1CCC(=O)C3` (stereo unspecified), in experiment [3], the ED50 result was “inactive”.
As for `COc1ccc2c(c1)C13CCN(CC4CCC4)C(C2)C1[C@@H](C)CC(=O)C3` (stereo partly specified), the ED50 in experiment [2] amounted to 16.4 µmol/kg; in experiment [1] it was 1.38 µmol/kg.
For the compound `C=CCN1CC[C@]23c4c5ccc(O)c4O[C@H]2C(=O)CC[C@@]3(O)[C@H]1C5`, the ED50 result in experiment [6] is “inactive”.
Regarding `C=C1C[C@H](C)C2C3Cc4ccc(O)cc4C2(CCN3CC2CCC2)C1` (stereo partly specified), the median effective dose (ED50) in experiment [2] is 2.5 µmol/kg; in experiment [1] it was 0.53 µmol/kg.
The corresponding values for `C[C@H]1CC(=O)CC23CCN(CC4CC4)C(Cc4ccc(O)cc42)C13` (stereo partly specified) are 1.8 µmol/kg and 10.2 µmol/kg.
